ChEMBL document CHEMBL5104154, “Thiamine analogues as inhibitors of pyruvate dehydrogenase and discovery of a thiamine analogue with non-thiamine related antiplasmodial activity” (RSC Med Chem, 2022)
Each block holds one compound with its values, some of them ahead of it. Active and inactive are the calls of the source. No cut-off for these calls is given here.

What was measured:
[1] = Cytotoxicity against human HFF cells assessed as inhibition of cell proliferation incubated for 96 hrs by SYBR-based fluorescence assay; format: toxicity
In short: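 Human foreskin fibroblasts exposed to compounds up to the highest concentration that solubility allowed.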

[2] = Selectivity index, ratio of IC50 for cytotoxicity against human HFF cells to IC50 for antiplasmodial activity against chloroquine-sensitive Plasmodium falciparum 3D7; format: toxicity, cell-based; conditions: read-out: Ratio IC50
Pyruvate decarboxylase = biological target: T1, Pyruvate decarboxylase (Zymomonas mobilis subsp. mobilis, UniProt P06672); test: Inhibition of Zymomonas mobilis pyruvate decarboxylase incubated for 3 mins using pyruvate as substrate in presence of TPP by spectrophotometric analysis
T1 sequence (P06672 whole entry): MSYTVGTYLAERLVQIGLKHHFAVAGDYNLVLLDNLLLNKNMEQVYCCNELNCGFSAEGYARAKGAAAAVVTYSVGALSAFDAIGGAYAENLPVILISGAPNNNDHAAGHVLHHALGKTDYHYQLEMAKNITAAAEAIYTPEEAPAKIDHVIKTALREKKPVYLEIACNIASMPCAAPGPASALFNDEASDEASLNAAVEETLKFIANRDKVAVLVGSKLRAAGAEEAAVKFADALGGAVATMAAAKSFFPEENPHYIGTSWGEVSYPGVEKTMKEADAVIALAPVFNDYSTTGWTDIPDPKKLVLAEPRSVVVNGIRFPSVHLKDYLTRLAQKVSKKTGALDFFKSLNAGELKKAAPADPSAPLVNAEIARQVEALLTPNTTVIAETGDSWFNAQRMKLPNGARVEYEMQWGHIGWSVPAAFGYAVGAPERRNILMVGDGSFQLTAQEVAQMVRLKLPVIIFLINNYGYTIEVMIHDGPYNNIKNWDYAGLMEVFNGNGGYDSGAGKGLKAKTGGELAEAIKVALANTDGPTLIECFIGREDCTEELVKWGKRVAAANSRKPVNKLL

Plasmodium falciparum [3] = test: Antiplasmodial activity against chloroquine-sensitive Plasmodium falciparum 3D7 overexpressing GFP-tagged plasmodium falciparum TPK assessed as inhibition of parasite proliferation in presence of 2.97 uM thiamine by SYBR-based fluorescence assay; format: functional, organism-based
Plasmodium falciparum [4] = test: Antiplasmodial activity against chloroquine-sensitive Plasmodium falciparum 3D7 assessed as inhibition of parasite proliferation in presence of 2.2 to 220 uM folic acid by SYBR-based fluorescence assay; format: functional, organism-based

Compound: Cc1ncc(Cn2cc(CCO)nn2)c(NCc2ccc(Br)cc2)n1
IC50 at 96 h [1]: 98 µM

Compound: Cc1ncc(Cn2cc(CCOC(=O)c3cccc(Cl)c3)nn2)c(N)n1
IC50 at 96 h [1]: > 200 µM
selectivity ratio [2]: > 3.2

Ki (Pyruvate decarboxylase): 3e-05 µM
Compound: Cc1ncc(Cn2cc(CCOP(=O)(O)OP(=O)(O)O)nn2)c(N)n1

Compound: Cc1ncc(Cn2cc(CCOC(=O)c3ccccc3)nn2)c(N)n1
IC50 at 96 h [1]: > 200 µM

Compound: Cc1ncc(C[n+]2csc(CCO)c2C)c(O)n1
Activity (Plasmodium falciparum [3]): Active

Ki (Pyruvate decarboxylase): 300 µM
Compound: Cc1ncc(Cn2cc(CCO)nn2)c(N)n1

Compound: COc1ncnc(NS(=O)(=O)c2ccc(N)cc2)c1OC
Activity (Plasmodium falciparum [4]): Active
